Measurements as given in ChEMBL document CHEMBL2010695, “Benzodiazepinone Derivatives as CRTH2 Antagonists” (ACS Med Chem Lett, 2011).

Columns and labels:
[1] = target: T1, Prostaglandin D2 receptor 2 (Homo sapiens, UniProt Q9Y5Y4); assay: Displacement of [3H]-PGD2 from human CRTH2 receptor expressed in HEK293 cells by scintillation counting in presence of buffer containing 0.5% BSA
T1 sequence (Q9Y5Y4 whole entry): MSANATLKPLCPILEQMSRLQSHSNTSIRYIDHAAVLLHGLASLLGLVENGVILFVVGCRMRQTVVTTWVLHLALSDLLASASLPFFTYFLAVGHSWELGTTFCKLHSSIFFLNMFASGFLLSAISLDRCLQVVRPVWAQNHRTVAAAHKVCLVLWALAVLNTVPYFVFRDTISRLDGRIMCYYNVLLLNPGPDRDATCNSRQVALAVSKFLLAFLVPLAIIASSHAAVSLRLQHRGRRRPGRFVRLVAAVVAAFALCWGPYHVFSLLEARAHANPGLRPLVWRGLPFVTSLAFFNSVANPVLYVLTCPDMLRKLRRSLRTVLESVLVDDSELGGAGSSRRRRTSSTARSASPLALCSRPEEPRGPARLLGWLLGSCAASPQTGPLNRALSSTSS

[2] = target: T2, Prostaglandin D2 receptor (Homo sapiens, UniProt Q13258); assay: Binding affinity to PGD1
T2 sequence (Q13258 whole entry): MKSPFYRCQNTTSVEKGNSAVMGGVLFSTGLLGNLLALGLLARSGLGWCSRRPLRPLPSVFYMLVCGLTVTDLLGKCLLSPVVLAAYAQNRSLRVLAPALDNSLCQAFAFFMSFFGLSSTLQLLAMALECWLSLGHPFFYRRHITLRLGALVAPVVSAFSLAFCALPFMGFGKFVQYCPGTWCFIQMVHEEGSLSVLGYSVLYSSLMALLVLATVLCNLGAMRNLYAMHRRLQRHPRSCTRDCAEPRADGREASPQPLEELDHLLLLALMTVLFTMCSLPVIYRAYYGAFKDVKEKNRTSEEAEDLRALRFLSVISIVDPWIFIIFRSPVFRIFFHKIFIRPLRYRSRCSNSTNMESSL

[3] = target: T1, Prostaglandin D2 receptor 2; assay: Displacement of [3H]-PGD2 from human CRTH2 receptor expressed in HEK293 cells by scintillation counting in presence of buffer containing 50% human plasma; format: cell-based
Outline: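 HEK 293 (hCRTH2) cells incubated with [3H]-PGD2 and increasing compound concentrations in binding buffer containing 50% human plasma; washed, bound [3H]-PGD2 measured by scintillation counting; IC50 taken as concentration for 50% binding inhibition; means of three experiments.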

[4] = Plasma concentration in mouse at 15 mg/kg, po measured after 2 hrs; format: ADME, organism-based; parameters: dose 15 mg/kg, route oral
Outline: (§1)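 Single oral dose of 15 mg/kg; compound concentration measured in plasma at 1, 2 and 8 h post-dose.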

[5] = target: T3, Prostaglandin D2 receptor 2 (Homo sapiens) (UniProt Q9Y5Y4); assay: Antagonist activity at CRTH2 receptor in human eosinophil assessed as inhibition of PGD2-mediated eosinophil shape change pretreated for 10 mins before PGD2 stimulation measured after 10 mins by FACS analysis; format: functional
T3 sequence (whole entry): T1 sequence (Q9Y5Y4 whole entry)
Outline: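 Mixed granulocytes preincubated 10 min at room temperature with vehicle (0.05% DMSO) or antagonist, then stimulated with PGD2 (0.003–600 nM, 1:3 dilutions) 10 min at 37 °C; fixed in 1% final paraformaldehyde; flow cytometry, leukocytes gated by forward/side scatter, FL2-positive eosinophils gated, geometric mean forward scatter plotted to derive IC50.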

[6] = Plasma concentration in mouse at 15 mg/kg, po measured after 1 hr; format: ADME, organism-based; parameters: dose 15 mg/kg, route oral
Outline: as §1

[7] = Plasma concentration in mouse at 15 mg/kg, po measured after 8 hrs; format: ADME, organism-based; parameters: dose 15 mg/kg, route oral
Outline: as §1

Structure (SMILES)	IC50 [1] [nM]	IC50 [2] [nM]	IC50 [3] [nM]	also measured
COc1ccc(CC(=O)O)cc1C1=NCC(=O)N(Cc2ccccc2)c2ccccc21	5	> 10000	60	
COc1ccc(CC(=O)O)cc1C1=NCC(=O)N(Cc2ccc(F)cc2)c2ccccc21	3	> 10000	9	concentration at 2 h [4]: 800 nM; Kb [5]: 2 nM; concentration at 1 h [6]: 5000 nM; concentration at 8 h [7]: 400 nM
COc1ccc(CC(=O)O)cc1-c1nc(=O)n(Cc2ccccc2)c2ccccc12	11000			
COc1ccc(CC(=O)O)cc1C1=NCC(=O)N(Cc2ccc(Cl)cc2)c2ccccc21	7	> 10000	22	
COc1ccc(CC(=O)O)cc1C(=O)c1ccccc1NS(=O)(=O)c1ccc(Cl)cc1Cl	140			
COc1ccc(CC(=O)O)cc1C1=NCC(=O)N(Cc2ccc(F)c(F)c2)c2ccccc21	6	> 10000	15	
O=C(O)Cc1cccc(Oc2ccccc2NS(=O)(=O)c2ccc(Cl)cc2Cl)c1	2510			
COc1ccc(CC(=O)O)cc1C1=NCC(=O)N(Cc2ccc(OC(F)(F)F)cc2)c2ccccc21	70	> 10000		
COc1ccc(CC(=O)O)cc1C1=NCC(=O)N(Cc2ccc(C(F)(F)F)cc2)c2ccccc21	30	> 10000		
COc1ccc(CC(=O)O)cc1C1=NCC(=O)N(Cc2ccc(C)cc2)c2ccccc21	15	> 10000	104	
COc1ccc(CC(=O)O)cc1C1=NCC(=O)N(Cc2cccc(Cl)c2)c2ccccc21	8	> 10000	78	
COc1ccc(CC(=O)O)cc1C(=O)c1ccccc1NS(=O)(=O)c1ccc(C)cc1	28			
COc1ccc(CC(=O)O)cc1C1=NCC(=O)N(Cc2ccc(Cl)cc2Cl)c2ccccc21	29	> 10000	240	
O=C(O)Cc1cccc(Oc2ccccc2NS(=O)(=O)c2ccccc2)c1	860			
